Publication PMC7684765 (Journal of medicinal chemistry, 2020)
Entries after “also recorded” stand apart in the source; their conditions may differ. Read-outs that look alike come from different tables or passages of the source.

Legend:
[1] = two hours; cited from earlier work
[2] = tested on: PTZ-induced seizures in zebrafish larvae; conditions: 20 μM; cited from earlier work
[3] = tested on: ATP levels in HT-22 cells; conditions: 5 μM; cited from earlier work
[4] = tested on: 6 Hz 44 mA mouse seizure model; conditions: cited from earlier work
zebrafish = conditions: cited from earlier work
[5] = tested on: 6 Hz 32 mA mouse seizure model; conditions: 6 Hz 32 mA mouse model, at 15 min; cited from earlier work
Pharmacokinetics in mice = assay type: in vivo; conditions: Mus musculus, read-out: free EC50 in mice
[6] = tested on: recurrent epileptiform discharges (REDs) in brain slices from the kainite-induced status epilepticus model; experiment: Spontaneous recurrent epileptiform discharges; conditions: brain slices in vitro
s.c. PTZ mouse model = experiment: Subcutaneous pentylenetetrazole; assay type: in vivo; conditions: ip, 450 mg/kg, 1 h
Procedure, shortened: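 Test compound was suspended in 0.5% HPMC and given ip to male CF-1 mice, 8 per group per dose. One hour later, 85 mg/kg PTZ was injected subcutaneously into the midline of the neck. Mice showing no spasms or twitching were scored protected.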

[7] = tested on: 6 Hz 32 mA mouse seizure model; experiment: 6 Hz 32 mA mouse seizure test; assay type: in vivo; conditions: ip
PAINS exclusion assay = assay type: physicochemical; conditions: up to 24 h
[8] = tested on: 6 Hz 44 mA mouse seizure model; experiment: 6 Hz 44 mA mouse seizure test; assay type: in vivo; conditions: ip, 400 mg/kg
MES-induced seizures = experiment: Maximal electroshock; assay type: in vivo; conditions: MES model, mouse, ip, 350 mg/kg
Procedure, shortened: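 Male CF-1 mice, 8 per group per dose, received test compound ip as a suspension in 0.5% HPMC, 1 h before stimulation. Tetracaine (0.5%) in electrolyte was applied to the eyes. A 60 Hz, 50 mA alternating current was delivered through corneal electrodes […]. Animals without hindlimb tonic extension were scored protected. Results are given as N/F, and ED50 was calculated by probit analysis.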

HT-22 neuronal cells = experiment: HT-22 cell toxicity study; assay type: cell-based; conditions: up to 50 μM
Procedure, shortened: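 HT-22 neuronal cells were grown in high-glucose DMEM with 10% FBS and 1% antibiotic-antimycotic at 37 °C and 5% CO2. Cells were seeded at 2000 per well. After 12 h, serially diluted test compound was added for 48 h. […] Readings were background-subtracted and normalized to control wells.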

[9] = tested on: motor impairment (mouse rotarod assay); experiment: Behavioral toxicity in mice; assay type: in vivo; conditions: acute (~1h) observation period, dose up to 800 mg/kg
mice = experiment: Lethality and other treatment effects in mice seizure models; assay type: in vivo; conditions: mice
[10] = as above; assay type: in vivo; conditions: CF-1, mouse, in vivo, intraperitoneal
[11] = tested on: 6 Hz mouse seizure model at 22 mA; experiment: 6 Hz 22 mA mouse seizure model; assay type: in vivo; conditions: up to 400 mg/kg

## C#CCNC1=CC(=O)c2ccccc2C1=O [2h]
[1]
  stability in mouse serum: no catabolic conversion
[2]
  anti-seizure activity: clear anti-seizure activity
[3]
  effect on ATP levels: can increase ATP levels
[4]; 6 Hz 44 mA mouse model
  seizure protection: no longer protective; also recorded: did not show any protection
zebrafish; 20 μM
  toxicity: no observable toxicity
[5]
  seizure protection: full protection

## CC(C)CCNC1=CC(=O)c2ccccc2C1=O [3d, 2-(isopentylamino)naphthalene-1,4-dione]
Pharmacokinetics in mice
  EC50: ~123 nM
[6]
  effect on spontaneous REDs: does not attenuate
s.c. PTZ mouse model
  animals protected: 6 out of 8
[7]; 400 mg/kg
  seizure protection: full protection
[7]; time of test 1 h
  ED50 value (EC50): 152.7 mg/kg
PAINS exclusion assay
  reaction with 2-mercaptoethanol (Michael reaction): does not react
[8]
  seizure protection: full protection
MES-induced seizures
  seizure protection: full protection
HT-22 neuronal cells
  toxicity in HT-22 cells (in words): do not display obvious toxicity; also recorded: does not show obvious toxicity
[9]
  motor impairment (mouse rotarod assay): does not show signs of major motor impairment
mice; after electric stimulation, after 24h (data not shown)
  doses lethal in some animals: greater than 500 mg/kg
mice; at time of treatment and ~1 h observation period (data not shown)
  other effects of treatment observed: writhing (abdominal constriction); also recorded: discolored urine and lethargy
[10]
  LD50 at 24 h: > 800 mg/kg

## O=C1C=C(NCCC2CCC2)C(=O)c2ccccc21 [3l, 2-((2-cyclobutylethyl)amino)naphthalene-1,4-dione]
[11]
  seizure protection: without full seizure protection
HT-22 neuronal cells
  toxicity in HT-22 cells (in words): do not display obvious toxicity

## CC[C@@H](C(N)=O)N1CCCC1=O [Levetiracetam]
[4]; 6 Hz 44 mA seizure model
  6 Hz 44 mA ED50: over 1000 mg/kg

## CC1=CC(=O)c2ccccc2C1=O [VK3]
PAINS exclusion assay
  reaction with 2-mercaptoethanol (Michael reaction): rapidly reacts
[3]
  effect on ATP levels: can increase ATP levels
zebrafish
  lethal dose: 7 µM
